The nature of data set [1]: Lipophilicity, log D of the compound. The class given is physicochemical. The conditions noted are these: octanol/water.
Data set [2] in a line: Metabolic stability in rat liver microsomes assessed as metabolic rate at 1 uM preincubated for 5 mins followed by NADPH addition and measured up to 30 mins by LC/MS-MS analysis. The class given is ADME, Microsome. The conditions noted are these: 0.5 h. On the technique in general: Liver microsomes are vesicles of endoplasmic reticulum, rich in cytochrome P450 enzymes.
Data set [3] in a line: AUClast in BALB/c mouse at 1 mg/kg, iv measured upto 24 hrs by LC/MS-MS analysis. Type of data set: ADME, organism-based. Set-up: time < 24 hr, dose 1 mg/kg, route intravenous. The conditions noted are these: in vivo.
Data set [4] can be described thus: Volume of distribution at steady state in BALB/c mouse at 1 mg/kg, iv measured upto 24 hrs by LC/MS-MS analysis. The class given is ADME, organism-based. The conditions noted are these: in vivo, read-out: Vdss. Summed up:
(§1)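 Pharmacokinetics were run with an IV dose of 1 mg/kg and a PO dose of 10 mg/kg. Parameters reported were AUClast, Cmax, CL, T1/2, Vss and %F.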

Data set [5] can be described thus: Half life in BALB/c mouse at 1 mg/kg, iv measured upto 24 hrs by LC/MS-MS analysis. The class given is ADME, organism-based. The conditions noted are these: in vivo.
Data set [6] is described as follows: Metabolic stability in human liver microsomes assessed as metabolic rate at 1 uM preincubated for 5 mins followed by NADPH addition and measured up to 30 mins by LC/MS-MS analysis. Type of data set: ADME, Microsome. The conditions noted are these: 0.5 h.
Data set [7] is described as follows: AUClast in BALB/c mouse at 10 mg/kg, po measured upto 24 hrs by LC/MS-MS analysis. The class given is ADME, organism-based. On the set-up: dose 10 mg/kg, time < 24 hr, route oral. The conditions noted are these: in vivo.
The nature of data set [8]: Cmax in BALB/c mouse at 10 mg/kg, po measured upto 24 hrs by LC/MS-MS analysis. The class given is ADME, organism-based. Set-up: dose 10 mg/kg, route oral. The conditions noted are these: in vivo.
A short description of data set [9]: Metabolic stability in mouse liver microsomes assessed as metabolic rate at 1 uM preincubated for 5 mins followed by NADPH addition and measured up to 30 mins by LC/MS-MS analysis. Type of data set: ADME, Microsome. The conditions noted are these: 0.5 h.
A short description of data set [10]: Clearance in BALB/c mouse at 1 mg/kg, iv measured upto 24 hrs by LC/MS-MS analysis. Type of data set: ADME, organism-based. The conditions noted are these: in vivo.
Data set [11] in a line: Cmax in BALB/c mouse at 1 mg/kg, iv measured upto 24 hrs by LC/MS-MS analysis. Type of data set: ADME, organism-based. On the set-up: dose 1 mg/kg, route intravenous. The conditions noted are these: in vivo.
Data set [12] is described as follows: Oral bioavailability in BALB/c mouse at 10 mg/kg measured upto 24 hrs by LC/MS-MS analysis. The conditions noted are these: in vivo. Type of data set: ADME, organism-based. Summed up: as §1

By logD is commonly meant the decadic logarithm of the distribution of all forms, ionised or not, between an organic phase and buffer at a given pH. What is called AUC(0-t) is exposure summed from dosing to a finite time, without extrapolation to infinity. Broadly, the half-life is the time in which the quantity being followed falls by half. The term Cmax denotes the maximum level reached in the sampled fluid or tissue. One may read the clearance as the volume of plasma or blood freed of the substance per unit of time. A higher clearance goes with a high capacity for elimination. A word on the bioavailability: it is the share of a dose that reaches the circulation, judged against a reference dose that is usually intravenous. A higher bioavailability goes with good availability.

For the molecule `O=S(=O)(Nc1nccs1)c1ccc2c(c1)OCC[C@@H]2c1ccc(C(F)(F)F)cc1-c1ccc(F)cc1`, in data set [1], the logD worked out at 4.5.

In turn, `O=C1COCCN1c1cc(C(F)(F)F)ccc1[C@H]1CCOc2cc(S(=O)(=O)Nc3nccs3)ccc21` came in with a logD in [1] of 1.8.

In [1], `O=S(=O)(Nc1nccs1)c1ccc2c(c1)OCC[C@H]2c1ccc(C(F)(F)F)cc1-n1ccnn1` had a logD of 2.3.

For `O=S(=O)(Nc1ncc(F)cn1)c1ccc2c(c1)OCC[C@@H]2c1ccc(C(F)(F)F)cc1-c1ccc(F)nc1`, in [1], the logD is 2.9.

As to `Cn1nccc1-c1cc(C(F)(F)F)ccc1[C@H]1CCOc2cc(S(=O)(=O)Nc3ccncn3)ccc21`, in [1], the logD came out at 1.8.

Molecule `Cn1nccc1-c1cc(C(F)(F)F)ccc1[C@H]1CCOc2cc(S(=O)(=O)Nc3ncc(F)cn3)ccc21` showed a logD in data set [1] of 2.5.

`Cc1nc(-c2cc(C(F)(F)F)ccc2[C@H]2CCOc3cc(S(=O)(=O)Nc4ncccn4)ccc32)co1` had a logD in [1] of 2.8.

`O=S(=O)(Nc1ncccn1)c1ccc2c(c1)OCC[C@@H]2c1ccc(C(F)(F)F)cc1-c1ccc(F)cn1` displayed a logD in data set [1] of 2.9.

In turn, `O=S(=O)(Nc1ncc(F)cn1)c1ccc2c(c1)OCC[C@@H]2c1ccc(C(F)(F)F)cc1N1CCOCC1` returned a logD in data set [1] of 2.8.

With `O=S(=O)(Nc1ccncn1)c1ccc2c(c1)OCC[C@@H]2c1ccc(C(F)(F)F)cc1N1CCOCC1`, the logD in [1] was determined as 2.

Consider `O=S(=O)(Nc1cccc(F)n1)c1ccc2c(c1)OCC[C@@H]2c1ccc(C(F)(F)F)cc1N1CCOCC1`, for which, in data set [1], the logD amounted to 4.1.

`O=S(=O)(Nc1nccs1)c1ccc2c(c1)OCC[C@@H]2c1ccc(C(F)(F)F)cc1-c1ccc(F)cn1`: the logD in [1] is 3.5.

As for `Cc1ccc(-c2cc(C(F)(F)F)ccc2[C@H]2CCOc3cc(S(=O)(=O)Nc4ccncn4)ccc32)cn1`, the logD in [1] was determined as 3.

In turn, `Cn1nccc1-c1cc(C(F)(F)F)ccc1[C@@H]1CCOc2cc(S(=O)(=O)Nc3nccs3)ccc21` came in with a logD in data set [1] of 2.2.

`O=S1(=O)CCN(c2cc(C(F)(F)F)ccc2[C@H]2CCOc3cc(S(=O)(=O)Nc4nccs4)ccc32)CC1`: in [1], the logD stood at 2.5.

Molecule `Cn1nccc1-c1cc(C(F)(F)F)ccc1[C@H]1CCOc2cc(S(=O)(=O)Nc3cc(F)ccn3)ccc21` showed a logD in data set [1] of 3.2.

With `O=S(=O)(Nc1ncccn1)c1ccc2c(c1)CC[C@@H]2c1ccc(C(F)(F)F)cc1N1CCOCC1`, the logD in data set [1] amounted to 2.9.

The molecule `Cc1nc(-c2cc(C(F)(F)F)ccc2[C@@H]2CCOc3cc(S(=O)(=O)Nc4nccs4)ccc32)co1` showed a logD in [1] of 2.9.

On to `Cc1ccc(-c2cc(C(F)(F)F)ccc2[C@H]2CCc3cc(S(=O)(=O)Nc4ncccn4)ccc32)cn1`, for which the logD in data set [1] is 2.8.

Take `Cc1nc(-c2cc(C(F)(F)F)ccc2[C@H]2CCOc3cc(S(=O)(=O)Nc4cccc(F)n4)ccc32)co1`: in data set [1], the logD amounted to 4.

Molecule `Cn1nccc1-c1cc(C(F)(F)F)ccc1[C@H]1CCOc2cc(S(=O)(=O)Nc3cnccn3)ccc21` displayed a logD in data set [1] of 1.8.

Regarding `O=S(=O)(Nc1ncccn1)c1ccc2c(c1)CC[C@@H]2c1ccc(C(F)(F)F)cc1-c1ccc(F)nc1`, the logD in data set [1] was found to be 3.2.

The molecule `Cc1ccc(-c2cc(C(F)(F)F)ccc2[C@H]2CCOc3cc(S(=O)(=O)Nc4cccc(F)n4)ccc32)cn1` showed a pH-dependent lipophilicity (logD) in data set [1] of 3.7.

In data set [1], `Cn1nccc1-c1cc(C(F)(F)F)ccc1[C@H]1CCOc2cc(S(=O)(=O)Nc3cccc(F)n3)ccc21` showed a logD of 3.6.

`Cc1nc(-c2cc(C(F)(F)F)ccc2[C@H]2CCOc3cc(S(=O)(=O)Nc4ncc(F)cn4)ccc32)co1` had a logD in data set [1] of 2.8.

In the case of `O=S(=O)(Nc1ccncn1)c1ccc2c(c1)OCC[C@@H]2c1ccc(C(F)(F)F)cc1-c1ccc(F)nc1`, the logD in data set [1] stood at 2.3.

In [1], `Cc1nc(-c2cc(C(F)(F)F)ccc2[C@H]2CCOc3cc(S(=O)(=O)Nc4nccs4)ccc32)co1` gave a logD of 2.9.

Consider `Cc1ccc(-c2cc(C(F)(F)F)ccc2[C@H]2CCOc3cc(S(=O)(=O)Nc4ncc(F)cn4)ccc32)cn1`, for which, in data set [1], the logD stood at 2.5.

In data set [1], `O=S(=O)(Nc1nccs1)c1ccc2c(c1)OCC[C@@H]2c1ccc(C(F)(F)F)cc1-c1nccs1` yielded a logD of 3.3.

`O=S(=O)(Nc1nccs1)c1ccc2c(c1)OCC[C@H]2c1ccc(C(F)(F)F)cc1-c1ccc(F)cc1`: in data set [1], the logD came out at 4.5.

Regarding `O=S(=O)(Nc1ncc(F)cn1)c1ccc2c(c1)OCC[C@@H]2c1ccc(C(F)(F)F)cc1-c1ccc(F)cn1`, the logD in data set [1] came to 3.

On to `Cn1nccc1-c1cc(C(F)(F)F)ccc1[C@H]1CCOc2cc(S(=O)(=O)Nc3ccc(F)cn3)ccc21`, for which the logD in [1] turned out to be 3.8.

`Cn1nccc1-c1cc(C(F)(F)F)ccc1[C@H]1CCOc2cc(S(=O)(=O)Nc3nccs3)ccc21`: the Drug metabolism in [2] was 0.04 nmol/min/mg; in data set [6], 0.05 nmol/min/mg; in data set [9] it was 0.1 nmol/min/mg. Also, the AUC(0-t) at 24 h in data set [3] turned out to be 2.2 µM·h; in [7], 15 µM·h. Besides, the Vd in [4] worked out at 2.2 L/kg. In addition, the half-life in [5] is 2 h. In [1], this molecule came in with a logD of 2.2. The results for the Cmax in [8] and in data set [11] were 6000 nM and 1300 nM, respectively. The clearance in data set [10] was determined as 14 mL/min/kg. This molecule registered a bioavailability in [12] of 68%.

The molecule `O=S(=O)(Nc1nccs1)c1ccc2c(c1)OCC[C@@H]2c1ccc(C(F)(F)F)cc1N1CCNCC1` gave a logD in data set [1] of 1.4.

Regarding `O=S(=O)(Nc1nccs1)c1ccc2c(c1)OCC[C@H]2c1ccc(C(F)(F)F)cc1-c1nccs1`, in [1], the logD turned out to be 3.3.

Regarding `CN1CCN(c2cc(C(F)(F)F)ccc2[C@H]2CCOc3cc(S(=O)(=O)Nc4nccs4)ccc32)CC1`, the logD in data set [1] worked out at 2.1.

As for `O=C1OCCN1c1cc(C(F)(F)F)ccc1[C@H]1CCOc2cc(S(=O)(=O)Nc3nccs3)ccc21`, the logD in data set [1] was determined as 2.1.

Turning to `O=S(=O)(Nc1nccs1)c1ccc2c(c1)OCC[C@@H]2c1ccc(C(F)(F)F)cc1-c1ccc(F)nc1`, the Drug metabolism in [2] stood at 0.05 nmol/min/mg; in data set [6], 0.03 nmol/min/mg; in data set [9], 0.04 nmol/min/mg. For the same molecule, the AUC(0-t) at 24 h in data set [3] turned out to be 2 µM·h; in data set [7], 19 µM·h. The Vd in [4] was 2.9 L/kg. In data set [5], this molecule showed a half-life of 2.8 h. The molecule further had a logD in data set [1] of 3.2. In addition, the Cmax in data set [8] came out at 4200 nM; in data set [11], 800 nM. Also, in data set [10], the clearance came out at 14 mL/min/kg. The bioavailability in data set [12] came to 95%.

On to `Cn1nccc1-c1cc(C(F)(F)F)ccc1[C@H]1CCOc2cc(S(=O)(=O)Nc3cccnn3)ccc21`, for which the logD in [1] amounted to 2.2.

In the case of `O=S(=O)(Nc1ccncn1)c1ccc2c(c1)OCC[C@@H]2c1ccc(C(F)(F)F)cc1-c1ccc(F)cn1`, the logD in data set [1] turned out to be 3.

On to `O=S(=O)(Nc1nccs1)c1ccc2c(c1)OCC[C@@H]2c1ccc(C(F)(F)F)cc1-n1ccnn1`, for which the Drug metabolism in [2], in data set [6] and in data set [9] was 0.02 nmol/min/mg in each case. Besides, the AUC(0-t) at 24 h turned out to be 0.9 µM·h in data set [3] and 7.1 µM·h in data set [7]. Also, the Vd in [4] was determined as 1 L/kg. The molecule further gave a half-life in [5] of 0.4 h. In [1], this molecule came in with a log distribution coefficient (logD) of 2.3. Further, the Cmax was 3000 nM in data set [8] and 2200 nM in [11]. Also, in data set [10], the clearance is 37 mL/min/kg. Besides, the bioavailability in data set [12] is 79%.

These data come from ChEMBL document CHEMBL4627393, “Discovery of Potent, Selective, and State-Dependent NaV1.7 Inhibitors with Robust Oral Efficacy in Pain Models: Structure-Activity Relationship and Optimization of Chroman and Indane Aryl Sulfonamides” (J Med Chem, 2020).
